Active and inactive are the calls of the source. The calls are words filed in the database; no cut-off is given here.
How the values were obtained:
[1] = (§1) Positive inotropic activity in cat heart papillary muscle assessed as increase in contractile force at 10 ug/mL measured for 5 to 30 mins; assay type: functional, Felis catus, Muscle tissue
Procedure, shortened: (§2)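 Right-ventricular cat papillary muscles in Krebs–Henseleit at 37 °C, field-stimulated at 1/s (4–10 ms, 6–10 V). Muscles equilibrated about 90 min, until force fell to 25–30% of original. Compound added and force recorded at 5, 10, 20 and 30 min, followed by ouabain 0.5 μg/mL. Positives were retested on three more preparations at ≥3 concentrations. Scored as mg increase in contractile force.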

[2] = species on record: Felis catus; assay: Positive inotropic activity in cat heart papillary muscle assessed as increase in contractile force up to 10 ug/mL measured for 5 to 30 mins in presence of beta-adrenergic inhibitor sotalol; assay type: functional, tissue-based
Procedure, shortened: (§3)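 Cat right-ventricular papillary muscle in Krebs–Henseleit at 37 °C, electrically driven at 1/s. Force recorded 5–30 min after compound, in the presence of the β-blocker sotalol at 10 μg/mL. Scored as mg increase in contractile force.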

[3] = species on record: Felis catus; assay: as §1; assay type: functional; conditions: Muscle tissue; procedure, shortened: as §2
[4] = species on record: Felis catus; assay: Positive inotropic activity in heart papillary muscle isolated from reserpine-treated cat assessed as increase in contractile force at 10 ug/mL measured for 5 to 30 mins; assay type: functional, tissue-based; conditions: Muscle tissue
Procedure, shortened: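 Cats pretreated with reserpine 0.5 mg/kg ip before papillary muscle isolation. Right-ventricular muscles kept in Krebs–Henseleit at 37 °C, stimulated at 1/s, and force recorded at 5–30 min after compound addition.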

[5] = (§4) Positive inotropic activity in cat heart papillary muscle assessed as increase in contractile force at 0.63 ug/mL measured for 5 to 30 mins; assay type: functional, Felis catus, Muscle tissue
Procedure, shortened: (§5)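 Right-ventricular papillary muscles from cat hearts in a 100-mL bath of Krebs–Henseleit solution at 37 °C, driven electrically with square waves of 4–10 ms, 6–10 V, 1/s. Equilibrated about 90 min until force fell to 25–30% of initial. Compound added, contractile force read at 5, 10, 20 and 30 min, then ouabain 0.5 μg/mL as a responsiveness check. Positive inotropy means a rise above 20%.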

[6] = Positive inotropic activity in cat heart papillary muscle assessed as concentration required to increase contractile force by 500 mg measured for 5 to 30 mins; assay type: functional, Felis catus, Muscle tissue; procedure, shortened: as §2
[7] = Positive inotropic activity in cat heart papillary muscle assessed as increase in contractile force at 2.5 ug/mL measured for 5 to 30 mins; assay type: functional, Felis catus, Muscle tissue; procedure, shortened: as §2
[8] = (§6) Inhibition of calf heart Na+-K+ dependent ATPase after 10 to 20 mins; set-up: species or system Bos taurus; conditions: read-out: I50
Procedure, shortened: (§7)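 Partially purified membrane ATPase from calf heart or guinea pig renal cortex. Reaction started by final addition of enzyme. Incubated at 37 °C under air, with aliquots taken at 10 and 20 min. Liberated phosphate measured by the Lowry–Lopez method. I50 came from log inhibitor vs percent inhibition lines, at least three points. This was done only where acute inhibition was >50% at 1 × 10⁻³ M.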

[9] = Inhibition of calf heart Na+-K+ dependent ATPase preincubated for 30 mins measured after 10 to 20 mins; set-up: species or system Bos taurus; conditions: read-out: I50
Procedure, shortened: (§8)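 Partially purified membrane ATPase from calf heart or guinea pig renal cortex. Inhibitor plus enzyme were preincubated 30 min at 10× final concentrations, then added to the otherwise complete assay system. Incubated at 37 °C under air, with aliquots taken at 10 and 20 min. Liberated phosphate measured by the Lowry–Lopez method. I50 came from log inhibitor vs percent inhibition lines, at least three points.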

[10] = species on record: Felis catus; assay: as §4; assay type: functional; conditions: Muscle tissue; procedure, shortened: as §5
[11] = species on record: Felis catus; assay: Positive inotropic activity in cat heart papillary muscle assessed as increase in contractile force at 10 ug/mL measured for 5 to 30 mins in presence of beta-adrenergic inhibitor sotalol; assay type: functional, tissue-based; procedure, shortened: as §3
[12] = Positive inotropic activity in cat heart papillary muscle assessed as increase in contractile force at 0.156 ug/mL measured for 5 to 30 mins; assay type: functional, Felis catus, Muscle tissue
Procedure, shortened: (§9)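 Right-ventricular cat papillary muscles in Krebs–Henseleit solution at 37 °C, paced at 1/s (4–10 ms, 6–10 V square waves). Equilibrated about 90 min; compound added once force had fallen to 25–30% of original (1.5–2 h). Force recorded 5, 10, 20 and 30 min after addition, then ouabain 0.5 μg/mL added. Increase over 20% scored positive. Actives retested on three further preparations at ≥3 concentrations.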

[13] = species on record: Bos taurus; assay: as §6; procedure, shortened: as §7
[14] = species on record: Cavia porcellus; assay: (§10) Inhibition of guinea pig kidney Na+-K+ dependent ATPase after 10 to 20 mins; procedure, shortened: as §7
[15] = Positive inotropic activity in cat heart papillary muscle assessed as increase in contractile force at 0.8 ug/mL measured for 5 mins (reference value: 1080 mg); assay type: functional, Felis catus, Muscle tissue
[16] = Positive inotropic activity in cat heart papillary muscle assessed as increase in contractile force at 1 ug/mL measured for 5 to 30 mins; assay type: functional, Felis catus, Muscle tissue; procedure, shortened: as §9
[17] = Positive inotropic activity in cat heart papillary muscle assessed as increase in contractile force at 2 ug/mL measured for 5 to 30 mins; assay type: functional, Felis catus, Muscle tissue; procedure, shortened: as §9
[18] = Positive inotropic activity in cat heart papillary muscle assessed as increase in contractile force at 0.5 ug/mL measured for 5 to 30 mins; assay type: functional, Felis catus, Muscle tissue; procedure, shortened: as §9
[19] = as §10; set-up: species or system Cavia porcellus; conditions: read-out: I50; procedure, shortened: as §7
[20] = test system: Canis familiaris; assay: Positive inotropic activity in Beagle dog assessed as increase in left ventricular contractile force at 50 mg/kg, iv; assay type: functional, organism-based; set-up: dose 50 mg/kg; conditions: Canis lupus familiaris, Heart left ventricle
[21] = Dissociation constant, pKa of the compound; assay type: physicochemical
Procedure, shortened: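 pKa determined in water or in 30% EtOH–70% H2O, depending on compound.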

[22] = Inhibition of guinea pig kidney Na+-K+ dependent ATPase preincubated for 30 mins measured after 10 to 20 mins; set-up: species or system Cavia porcellus; conditions: read-out: I50; procedure, shortened: as §8

Structure (SMILES) | Activity [1] [mg] | Activity [2] | Activity [6] [µg/mL] | Activity [7] [mg] | other results
N=C(NCCc1ccc(O)cc1)C(Cl)(Cl)Cl | >600 | Active | – | – | –
CN(C)C(=N)C(Cl)(Cl)Cl.Cl | >600 | Active | – | – | –
N=C(NCCc1ccccc1)C(Cl)(Cl)Cl | – | – | – | – | Activity [3]: inactive
Cl.N=C(NCC1CC1)C(Cl)(Cl)Cl | 201 | Active | 3.21 | 201 | Activity [4]: Active; Activity [5]: <200 mg
N=C(NCc1ccccc1)C(Cl)(Cl)Cl | <200 | Active | – | – | –
N=C(NCc1cn(C(=O)c2ccccc2)c2ccccc12)C(Cl)(Cl)Cl | >600 | Active | 6.2 | 201 | Activity [4]: Active; Activity [5]: <200 mg
CC(=O)OC(CNC(=N)C(Cl)(Cl)Cl)COc1ccccc1.Cl (stereo not given) | >600 | Active | 4.96 | 201 | Activity [4]: Active; Activity [5]: <200 mg; IC50 [8]: 170 µM; IC50 [9]: 70 µM
Cl.N=C(NCCc1ccc(O)c(O)c1)C(Cl)(Cl)Cl | 201 | – | >10 | <200 | Activity [10]: inactive; Activity [11]: inactive
ClC(Cl)(Cl)C1=NCCCN1 | >600 | – | 2.77 | 201 | Activity [12]: <200 mg; Activity [11]: inactive
ClC(Cl)(Cl)C1=NCCN1 | >600 | Active | 4.86 | 201 | Activity [5]: <200 mg
COc1cccc(CNC(=N)C(Cl)(Cl)Cl)c1.Cl | 201 | Active | >10 | – | –
Cl.N=C(NCCCO)C(Cl)(Cl)Cl | 201 | Active | >10 | <200 | –
N=C(NCCO)C(Cl)(Cl)Cl | >600 | Active | 5.5 | <200 | Activity [10]: inactive
N=C(NCc1ccccc1CO)C(Cl)(Cl)Cl | 201 | Active | – | – | I50 [13]: inactive; I50 [14]: inactive
C[C@@H](NC(=N)C(Cl)(Cl)Cl)c1ccccc1 | – | – | – | – | Activity [3]: inactive
CC(CCc1ccc(O)cc1)NCCc1ccc(O)c(O)c1 (stereo not given) [DOBUTAMINE] | – | – | – | – | Activity [15]: 1640 mg
CNC(=N)C(Cl)(Cl)Cl.Cl | >600 | – | 0.98 | >600 | Activity [5]: 201 mg; Activity [11]: inactive; IC50 [8]: 1000 µM; I50 [14]: inactive
CCCNC(=N)C(Cl)(Cl)Cl.Cl | >600 | Active | 2.22 | 201 | Activity [12]: < 200 mg
Cn1cc(CNC(=N)C(Cl)(Cl)Cl)c2ccccc21 | 201 | Active | – | – | –
Cl.N=C(NCCCNC(=N)C(Cl)(Cl)Cl)C(Cl)(Cl)Cl | <200 | Active | >10 | – | –
C=CCN(CC=C)C(=N)C(Cl)(Cl)Cl | – | – | – | – | Activity [3]: inactive

Structure (SMILES) | Activity [1] [mg] | Activity [2] | Activity [6] [µg/mL] | Activity [7] [mg] | other results
C=CCNC(=N)C(Cl)(Cl)Cl.Cl | >600 | – | 2.78 | 201 | Activity [4]: Active; Activity [10]: inactive; Activity [11]: inactive
C[C@@H]1O[C@@H](O[C@H]2C[C@@H](O)[C@]3(CO)[C@H]4[C@H](O)C[C@]5(C)[C@@H](C6=CC(=O)OC6)CC[C@]5(O)[C@@H]4CC[C@]3(O)C2)[C@H](O)[C@H](O)[C@H]1O [OUABAIN] | – | – | – | – | Activity [16]: >600 mg; Activity [17]: >600 mg; Activity [18]: 201 mg; IC50 [8]: 0.5 µM; IC50 [19]: 0.5 µM; Activity [20]: Active; IC50 [9]: 0.2 µM
COc1ccc(CNC(=N)C(Cl)(Cl)Cl)cc1.Cl | >600 | Active | 4.99 | 201 | Activity [4]: Active; pKa [21]: 6; Activity [5]: <200 mg; IC50 [8]: 20 µM; IC50 [19]: 800 µM; IC50 [22]: 100 µM; IC50 [9]: 5 µM
COc1ccc(CNC(=N)C(F)(Cl)Cl)cc1 | – | – | – | – | pKa [21]: 6.18; IC50 [8]: 20 µM; IC50 [19]: 15 µM; IC50 [22]: 2 µM; IC50 [9]: 2 µM
C=CCN(C)C(=N)C(Cl)(Cl)Cl.O=C(O)/C=C\C(=O)O | >600 | Active | 5.47 | 201 | Activity [5]: <200 mg
CC(=O)Nc1ccc(OCC(O)CNC(=N)C(Cl)(Cl)Cl)cc1 (stereo not given) | 201 | Active | – | – | –
COc1ccc(CNC(=N)C(Cl)(Cl)Br)cc1 | – | – | – | – | pKa [21]: 6.15
C/N=C(\N(C)C)C(Cl)(Cl)Cl | – | – | – | – | Activity [11]: inactive
COc1ccccc1CNC(=N)C(Cl)(Cl)Cl.Cl | 201 | Active | 4.75 | 201 | Activity [4]: Active; Activity [5]: <200 mg
COC(CNC(=N)C(Cl)(Cl)Cl)COc1ccccc1 (stereo not given) | 201 | Active | – | – | –
N=C(NCCc1c[nH]c2ccccc12)C(Cl)(Cl)Cl | >600 | Active | 2.33 | 201 | Activity [12]: 201 mg; IC50 [8]: 33 µM; IC50 [19]: 150 µM; IC50 [22]: 4 µM
N=C(NCC(O)c1ccccc1)C(Cl)(Cl)Cl (stereo not given) | >600 | Active | – | – | –
C/N=C(\NCC1CC1)C(Cl)(Cl)Cl.Cl | >600 | Active | – | – | –
C=CCN/C(=N\C)C(Cl)(Cl)Cl.Cl | >600 | Active | 3.89 | 201 | Activity [10]: inactive
O=C(NCCO)C(Cl)(Cl)Cl | – | Active | – | – | Activity [3]: inactive
N=C(Nc1ccccc1)C(Cl)(Cl)Cl | – | – | – | – | Activity [3]: inactive
C[C@H](NC(=N)C(Cl)(Cl)Cl)c1ccccc1.Cl | <200 | Active | >10 | – | –
N=C(NCC(O)COc1ccccc1)C(Cl)(Cl)Cl (stereo not given) | 201 | Active | – | – | –
Cl.N=C(N)C(Cl)(Cl)Cl | >600 | Active | 2.68 | 201 | Activity [4]: Active; Activity [5]: <200 mg
Cc1ccc(CNC(=N)C(Cl)(Cl)Cl)cc1.Cl | >600 | Active | 8.43 | <200 | Activity [5]: <200 mg

Source: ChEMBL document CHEMBL3244020, “Trichloroacetamidines, a new class of positive inotropic agents” (J Med Chem, 1978)
